Screening data as filed in PubChem.
Rows were chosen to be rich in hits. Some 2.2% of all compounds tested hit in one or more screens of this group.
PfG6PD inh = PfG6PD (Plasmodium falciparum) enzyme inhibition | PfGluPho enzyme, NADPH resazurin-diaphorase fluorescence | inhibition, % at 20 µM | hit rate 0.78% among 350,000;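 active = inhibition reaching at least a set limit at 20 µM in the primary screen, cut at about 59% in these data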
Granule exo inh = blocks lytic granule exocytosis; hit rate 0.66% among 360,000; AID 651702; TALL-104 LAMP-1 surface exposure, flow cytometry; cells stimulated with thapsigargin and PMA; inhibition, % at 10 µM;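 active = inhibition above about 55%, limit read from the data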
HKDC1 inhibitor = blocks human hexokinase HKDC1 activity | recombinant HKDC1, G6PDH/diaphorase resazurin coupled fluorescence | inhibition, % at 20 µM | hit rate 0.16% among 340,000;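 active = inhibition above about 35% when tested at 20 µM, limit read from the data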
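Test system: HK5 enzyme. Quantity: 5 µg/mL HK5 final. Reagent: glucose and ATP substrates. Schedule: 90 min reaction incubation at room temperature, dark. Technique: resazurin-to-resorufin fluorescence via G6PDH and diaphorase coupling, 525/613 nm. Control set: DMSO wells with and without enzyme mix.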
ABHD5 PLIN5 PPI = inhibitors of human ABHD5-perilipin-5 interaction; Q00G26+Q8WTS1; Split G. princeps luciferase complementation, luminescence, 4 h; inhibition, % at 4 µM; hit rate 0.78% among 360,000; AID 602281;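 active = inhibition above the mean inhibition across every tested compound plus 3 SD, cut at about 22% in these data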
HKDC1 act conf2 = HKDC1 (human) activation, single-dose confirmed. shares compounds with HKDC1 inhibitor. recombinant HKDC1, G6PDH/diaphorase resazurin fluorescence; stronger effect = lower value. inhibition, % at 20 µM. hit rate 14% among 740;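 active = inhibition at or below a set negative limit, negative inhibition meaning the enzyme was activated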
Numbers stand for hits; . = inactive; / = no result shown.

SMILES	PfG6PD inh	Granule exo inh	HKDC1 inhibitor	ABHD5 PLIN5 PPI	HKDC1 act conf2
NC(=O)CSc1nnc(-c2cccs2)n1Cc1ccco1	.	.	.	.	/
COc1ccc(Cl)c2sc(N(CCN(C)C)C(=O)CCS(=O)(=O)c3ccc(C)cc3)nc12	.	.	.	.	/
CS(=O)(=O)c1ccc(C(=O)OCC(=O)N(CCc2ccccc2)Cc2ccccc2)cc1	.	.	.	.	/
COc1ccc(N(CCCN2C(=O)c3cccc4cccc(c34)C2=O)C(=O)c2cccnc2)cc1	.	.	35.6	.	.
Cc1ccc2nc(N(CCN(C)C)C(=O)C3CCN(S(=O)(=O)c4cccs4)CC3)sc2c1	.	.	/	.	/
O=C(O)COc1ccc(/C=N/NC(=O)c2ccc(-c3csc(Nc4ccc(Cl)cc4)n3)cc2)cc1	.	.	76.2	.	.
O=c1cc(O)c2sc(Nc3ccc(F)c(Cl)c3)nc2[nH]1	.	.	45.6	.	.
Cc1sc2ncnc(N3CCC(C(=O)NNC(=O)COc4cccc(C(F)(F)F)c4)CC3)c2c1C	.	.	.	.	/
O=c1cc(O)c2sc(Nc3ccc(Cl)c(F)c3)nc2[nH]1	.	.	38.8	.	.
CC1CN(C(=O)CCNC(=O)c2ccccc2Cl)CC(C)O1 (configuration not stated)	.	.	.	.	/
Cc1ccccc1C(=O)Nc1ccc2c(C#N)c3nc4ccccc4nc3n2c1	.	.	37.1	.	.
CCOc1cc(/C=N/NC(=O)c2ccc(-c3csc(Nc4ccc(C)cc4)n3)cc2)ccc1OCC(=O)O	.	.	.	.	/
Cc1ccc(/C(O)=C/C(=O)C(=O)NC23CC4CC(CC(C4)C2)C3)cc1	.	.	.	.	/
COc1ccc2ncc(S(=O)(=O)c3ccccc3)c(N3CCN(c4ccccc4)CC3)c2c1	.	.	.	.	/
Cc1oc(-c2ccc(Cl)cc2)cc1C(=O)O	.	.	.	.	/
Cc1c(Cl)cccc1NC(=O)Cn1cccc1	.	.	.	.	/
CCc1ccc(C(O)c2ncc(-c3ccc(C)cc3)[nH]2)cc1 (configuration not stated)	/	.	/	.	/
CCOC(=O)Cn1c2ccc(F)cc2c2nc(C)sc21	.	.	.	.	-36.6
O=C(CN1C(=O)CCS(=O)(=O)c2ccccc21)Nc1ccc(Cl)cc1	.	.	.	.	/
CSc1nc(Cl)cc(Nc2ccc(O)cc2)n1	.	.	.	.	/
CC(C)(C)OC(=O)C(C)(C)Sc1nnc(N)s1	.	.	.	.	/
S=C1Cc2ccccc2N1	67.1	94.2	.	86.2	-191.7
C[n+]1c(-c2ccccc2)cc2c(=Cc3ccccc3)c3ccccc3n21	.	.	41.9	.	.
Cc1cccc(-n2c3nc(=O)[nH]c(=O)c-3cc3cc([N+](=O)[O-])ccc32)c1	.	.	41.8	.	.
Cc1ccc(C)c(-n2c3nc(=O)[nH]c(=O)c-3cc3cc([N+](=O)[O-])ccc32)c1	.	.	47.4	.	.
SMILES	PfG6PD inh	Granule exo inh	HKDC1 inhibitor	ABHD5 PLIN5 PPI	HKDC1 act conf2
CCCCC(=O)NC(c1ccc(N(CC)CC)cc1)c1ccc2cccnc2c1O (configuration not stated)	.	.	.	.	-59.3
C=CCOc1cccc(C(=O)N2CCCC(CCC(=O)NCc3ccccc3F)C2)c1 (configuration not stated)	.	.	.	.	/
Cn1nc(NC(=O)CC23CC4CC(CC(C4)C2)C3)c2c(F)cccc21	.	.	.	.	/
O=c1nc(/C=C/c2cc([N+](=O)[O-])ccc2Cl)cc(C(F)(F)F)[nH]1	.	.	.	.	.
CN(C)CC1CCC/C(=C\c2ccc(OC(=O)c3ccc(Cl)cc3)cc2)C1=O (configuration not stated)	.	.	36.6	.	.
COC(=O)Cn1c2ccc(F)cc2c2nc(C)sc21	.	.	.	.	-90.4
O=C(NN=Cc1cc(Cl)ccc1[N+](=O)[O-])c1ccco1	.	.	.	.	/
O=C(/C=C/c1ccc(Br)cc1)NC(=S)Nc1ccc(S(=O)(=O)Nc2nccs2)cc1	.	.	.	.	.
COc1cc(/C=C2\SC(=Nc3ccccc3)N(CCc3c[nH]c4ccccc34)C2=O)ccc1OC(C)C(=O)O (configuration not stated)	.	.	.	.	/
Cc1ccc(C)c(C(=O)COC(=O)c2n[nH]c3ccccc23)c1	.	.	.	.	/
O=C1c2nc3cc(-c4ccco4)[nH]n3c(=O)c2CN1C1CCCCC1	.	.	.	.	/
O=C(COC(=O)c1n[nH]c2ccccc12)c1cccc(Br)c1	.	.	37.5	.	-30.5
